# TAAR1 antag – human TAAR1 antagonists, primary screen, Fluo-8 calcium fluorescence, CHO RD-HGA16 cells; inhibition, % at 3 µM; hit rate 1.5% among 360,000; antagonist;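 active means inhibition above a per-plate cutoff, the mean inhibition of test compounds on that plate plus 3 SD, cut at about 49% in these data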;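 further: 0% = DMSO plus EC80 beta-PEA response and 100% = DMSO alone without agonist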
#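 test system = CHO RD-HGA16 cells bearing hTAAR1 | replication = singlicate | controls = DMSO-only wells and EC80 β-PEA-stimulated wells | reagent = EC80 β-phenethylamine stimulus | read-out basis = percent inhibition of PEA-evoked calcium signal, max/basal emission ratio | schedule = seeding 17-24 h prior, 75-min 37 °C, 30-min RT dye loading | signal = kinetic Fluo-8 calcium fluorescence measurement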
# GPR7 antagonist – GPR7 receptor antagonists, primary screen, cell-based, fluorescence, single concentration. Neuropeptides B/W receptor type 1 (Homo sapiens), P48145. GPR7-expressing cells, fluorescence antagonist assay. inhibition, % at 4.4 µM. hit rate 1.1% among 290,000; in the data active means inhibition above about 16%, passing the limit was not always enough;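 further: cells stimulated with the agonist NPW; 0% = agonist with vehicle and 100% = vehicle without agonist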
# MPTP block – mitochondrial permeability transition pore inhibitors, primary screen, biochemical, isolated mouse mitochondria, absorbance | Ca2+ swelling absorbance, 30 min | inhibition, % at 10 µM | hit rate 1.4% among 360,000;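 active means inhibition of 50% or more, scaled per plate between neutral and stimulator controls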;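 further: 0% = DMSO wells given calcium and 100% = 1 mM EGTA wells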
# DAGLB inhibitor – DAGLB lipase inhibitors, primary screen, biochemical, fluorescence, HTS; Diacylglycerol lipase-beta (Homo sapiens), Q8NCG7; AID 504411, 2011; inhibition, % at 5.17 µM; hit rate 0.059% among 340,000; HEK293T DAGLB membrane lysate, EnzChek fluorogenic substrate; in the data active means inhibition above about 34%;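 further: 0% = enzyme with vehicle and 100% = wells lacking enzyme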
# Target sequence (Q8NCG7 whole entry, looked up): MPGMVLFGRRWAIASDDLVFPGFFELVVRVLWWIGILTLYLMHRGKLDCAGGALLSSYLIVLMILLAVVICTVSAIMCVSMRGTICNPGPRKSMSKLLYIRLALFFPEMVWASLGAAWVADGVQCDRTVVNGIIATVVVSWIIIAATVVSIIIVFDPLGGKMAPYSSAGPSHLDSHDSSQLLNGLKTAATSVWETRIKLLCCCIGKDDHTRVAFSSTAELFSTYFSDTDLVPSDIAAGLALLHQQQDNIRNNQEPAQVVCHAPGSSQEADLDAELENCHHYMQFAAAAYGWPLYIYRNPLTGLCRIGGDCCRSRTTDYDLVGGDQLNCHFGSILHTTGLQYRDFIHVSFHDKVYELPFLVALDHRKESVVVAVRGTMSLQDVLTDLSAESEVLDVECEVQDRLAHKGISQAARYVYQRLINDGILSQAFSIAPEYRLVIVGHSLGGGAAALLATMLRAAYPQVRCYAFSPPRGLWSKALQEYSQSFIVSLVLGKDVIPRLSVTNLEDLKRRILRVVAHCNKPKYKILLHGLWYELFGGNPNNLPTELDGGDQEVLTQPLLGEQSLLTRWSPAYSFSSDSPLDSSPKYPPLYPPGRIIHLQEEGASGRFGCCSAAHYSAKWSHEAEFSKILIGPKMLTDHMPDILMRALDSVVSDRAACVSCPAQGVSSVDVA
# TAAR1 ag – human TAAR1 agonists, primary screen, Fluo-8 calcium fluorescence, CHO RD-HGA16 cells. vehicle wells 0%, saturating PEA agonist 100%. activation, % at 3 µM. hit rate 0.99% among 360,000. AID 624467, 2012;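 active means activation above the mean activation of all test compounds in the run plus 3 SD, cut at about 38% in these data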
#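 Assay system: CHO-derived RD-HGA16 cells with stable Gα16 and human TAAR1; timing: 17-24 h seeding, 75 min 37 °C dye, 30 min RT; read-out: % activation from peak over basal fluorescence ratio, DMSO-to-PEA scaled; measured by: kinetic Fluo-8 calcium fluorescence; benchmarks: low control DMSO, high control PEA (EC100); doses: 3 µM single concentration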
# Rh123 counter – fluorescence retest of MPTP screen hits in isolated mitochondria, single concentration. shares compounds with MPTP block. membrane potential, Rhodamine 123 fluorescence. inhibition, % at 10 µM. hit rate 78% among 5,000. AID 624504, 2012; in the data active means inhibition above about 22%;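 further: 0% = DMSO vehicle and 100% = positive control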
# MPTP abs DR – mitochondrial permeability transition pore inhibitors, dose response, biochemical, absorbance, uHTS hits | IC50, µM | isolated mitochondria swelling | hit rate 58% among 780 | shares compounds with MPTP block; in the data active means IC50 below about 20 µM
# MPTP cs DR – fluorescent counter-screen in isolated mitochondria, dose response, counter-screen for MPTP inhibitor project, biochemical, fluorescence, uHTS hits; AID 651564, 2012; isolated mitochondria counterscreen, fluorescence read-out; shares compounds with MPTP block; IC50, µM; hit rate 49% among 780; in the data active means IC50 below about 80 µM
# * hit, by the source's call; i = inactive; · = no result shown. Most compounds without a hit are left out; they make up all but 4% or so of the library.
SMILES,TAAR1 antag,GPR7 antagonist,MPTP block,DAGLB inhibitor,TAAR1 ag,Rh123 counter,others
O=C(Nc1ccc(Cl)cc1)Nc1cccc(C(=O)O)c1,-7.8,-6.4,-0.1,·,4.5,·,
COc1cc(CCC(C)=O)ccc1OC(=O)c1c(-c2c(F)cccc2Cl)noc1C,31.9,·,·,·,0.8,·,
Cn1c(=O)c2[nH]c(COc3ccc(C(C)(C)C)cc3)nc2n(C)c1=O,·,-17.1,95.9*,0.5,·,70.1*,
CN(C)Cc1ccccc1Sc1ccccc1Br,-7.5,-3.0,0.1,-0.3,19.6,·,
O=C(NCCCN1CCCC1=O)Nc1ccc(F)c(Cl)c1,3.2,3.9,84.2*,-7.3,13.8,92.1*,
Cc1ccc(NC(=O)Nc2ccc(Cl)cc2)c(Br)c1,-12.4,5.8,101.5*,-11.2,4.8,92.3*,
N#Cc1nc(COc2ccccc2Cl)oc1N1CCCC1,-13.0,0.0,0.0,-2.6,8.0,·,
O=c1oc2ccccc2c(NCc2ccc(Cl)cc2)c1[N+](=O)[O-],18.8,-20.1,54.5*,2.4,5.3,72.7*,
FC(F)(F)c1cccc(N2CCN(C(=S)NC3CCCCC3)CC2)c1,1.9,5.3,81.2*,-14.6,-2.9,72.3*,
O=C(NC1CCC(Oc2ccc(C(=O)O)cc2)CC1)NC12CC3CC(CC(C3)C1)C2 (stereo unspecified),5.7,·,·,3.6,-0.4,·,
O=C(CSc1nc2ccc([N+](=O)[O-])cc2[nH]1)NC1CCCCC1,6.5,-0.3,4.7,-2.1,8.2,·,
O=C(Nc1ccc2c(c1)OCO2)N1CCCC1,15.4,-21.6,82.5*,-1.0,2.3,85.3*,
Cc1cc(OCc2cc(C(=O)NC3CCC3)no2)cc(C)c1Cl,·,-1.0,-0.7,-2.7,·,·,
CCn1cc(CCC(=O)Nc2ccc(Oc3cccnc3)cc2)c2ccccc21,23.0,·,·,·,0.3,·,
CN(C)S(=O)(=O)Oc1cccc(C(=O)Nc2ccc(Cl)c(Cl)c2)c1,60.5*,-4.2,96.1*,-6.9,40.6*,90.7*,
c1ccc(COc2ccc(CNCc3cccs3)cc2)cc1,-6.3,-3.9,95.5*,-6.6,36.6,-1.4,MPTP abs DR=6.43*;MPTP cs DR=31.4*
Cn1cc(CCOCc2ccc(Br)cc2)c2ccccc21,-11.6,·,·,·,-0.2,·,
Cc1ccc(OCCSc2nc3ccccc3n2CCC(=O)O)c(C(C)C)c1,-27.2,·,-0.1,8.1,-0.5,·,
O=c1cc(C(F)(F)F)nc(SCc2cccc3ccccc23)[nH]1,-53.9,15.0,78.1*,15.8,-2.1,85.0*,
COc1ccc2nc(N3C(=O)/C(=C/c4ccc(Cl)cc4)NC3=S)sc2c1,6.6,-0.3,94.6*,0.9,2.5,3.0,
O=C(OC1CC2CC1[C@H]1CCCCN1C2=O)N1CCN(C(=O)c2ccccc2)CC1 (stereo partly specified),-3.7,·,0.3,·,2.3,·,
O=C(NCCCn1ccnc1)Nc1ccc(Cl)c(Cl)c1,-1.9,1.0,79.0*,-0.4,20.1,88.0*,
O=C(CCc1nc(-c2ccccc2F)no1)Nc1ccc(Oc2ccccc2)cc1,53.8*,-6.6,106.8*,-9.3,12.3,93.6*,
CCC(C)(C)C(=O)Nc1cc([N+](=O)[O-])ccc1F,18.4,-10.4,1.0,-0.3,2.2,·,
COC1CCC2(C)C(=CCC3C4CC(O)CC4(C)CCC32)C1 (stereo unspecified),36.3,·,80.7*,-7.9,1.5,73.4*,
SMILES,TAAR1 antag,GPR7 antagonist,MPTP block,DAGLB inhibitor,TAAR1 ag,Rh123 counter,others
CCCn1c(=N)n(CCOc2ccc(OC)cc2)c2ccccc21,-2.0,6.3,54.0*,0.2,4.9,5.4,MPTP abs DR=8.82*;MPTP cs DR=22.7*
O=C(COC(=O)CCC(=O)c1ccc(F)cc1)Nc1cccc(S(=O)(=O)N2CCOCC2)c1,-27.5,-6.0,2.0,-1.2,2.7,·,
O=c1oc(-c2ccc(Cl)cc2[N+](=O)[O-])nc2ccccc12,-14.2,·,-0.7,-17.8,0.1,·,
O=C1NC[C@@H](CCCCN2C[C@H](Cc3ccccc3)N(CCc3ccc(O)cc3)C(=O)C2=O)N(CC2CCCCC2)C1=O,-11.1,·,-2.1,·,8.2,·,
Cc1cc2oc3cc(NCCC4CCCN4C)ccc3c(=O)c2cc1C (stereo unspecified),-10.9,·,93.6*,4.6,5.1,-23.3,
OC[C@@H](O)C(O)[C@@H](O)CO (stereo partly specified),7.5,·,-0.3,·,-1.1,·,
COc1ccccc1/C=C/CN1CCC(n2nccc2NC(=O)CCc2ccccc2)CC1,20.8,1.5,73.6*,-0.7,9.0,108.6*,
CC(=O)Nc1ccc(/C(C)=N/NS(=O)(=O)c2ccc(C)cc2)cc1,-15.0,0.8,-0.5,-1.8,12.8,·,
COc1ccc(-c2sc3ccccc3c2-c2cc(OC)ccc2C=O)cc1,4.8,·,1.7,·,0.3,·,
Cn1cc(NC(=O)Nc2ccc(C(F)(F)F)cc2)c(C(F)(F)F)n1,-19.1,0.0,66.1*,-6.3,12.3,85.8*,
COc1ccc(CNc2cc(C)nc3ncnn23)c(OC)c1,13.6,8.5,75.2*,-0.9,6.6,33.5*,
CCN(CC)C(=O)c1cc2cc([N+](=O)[O-])ccc2s1,-5.2,-2.9,2.9,-3.8,11.3,·,
CC12CCC(CC1O)C2C(=O)O (stereo unspecified),-4.8,·,0.2,-0.3,2.8,·,
C/C=C/c1cccc(-c2nc(C(=O)NC3CCCC3)cc3c2[C@@H](CCO)N(S(=O)C(C)(C)C)C3)c1 (stereo partly specified),-6.5,·,1.1,·,0.5,·,
CC(C)(C)n1nc(C2CC2)cc1NC(=O)Nc1ccccc1,1.6,·,·,·,2.8,·,
COCCNC(=O)c1cc2c(c(-c3cccc(-c4cc5ccccc5o4)c3)n1)[C@@H](CCO)N(S(=O)C(C)(C)C)C2 (stereo partly specified),3.5,·,-0.3,·,3.5,·,
CSc1ccc(Cn2c(C)c(C(=O)NCc3ccc(Cl)c(Cl)c3)sc2=O)cc1,19.3,·,-0.2,·,0.9,·,
